Where a name gives a salt, the structure may show the parent alone.
Legend:
Format in all cases: functional
Felis catus [1] = experiment: Hypotensive activity in normotensive cat assessed as reduction in diastolic blood pressure at 500 mg/kg, iv; details: Artery
Method in brief: (§1)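 Male cats (2e3 kg), acclimatized 7 days at 22 °C with 12 h light/dark cycle; groups of six. Single 500 mg/kg dose injected via femoral vein, flushed with 1 mL saline. Systolic and diastolic pressure recorded with mercury manometer on smoked kymograph; mean ± SD and % change versus control, significance by one-way ANOVA at P < 0.05. Experiments run 8–10 a.m.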

Rattus norvegicus = species: Rattus norvegicus; experiment: Vasodilatory activity in Wistar rat aortic rings without endothelium assessed as reduction in norepinephrine hydrochloride-induced vasoconstriction; details: Wister, Aorta
Method in brief: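 Thoracic aortic rings from male Wister rats (250e350 g), killed by cervical dislocation and bleeding after light ether anaesthesia. Contraction to norepinephrine hydrochloride (10^-6 M) measured before and after increasing compound concentrations; compounds dissolved in DMSO (0.01 M stock), with DMSO-alone controls. IC50 = concentration giving 50% reduction of maximal NE contracture, derived by best-fit line.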

Felis catus [2] = experiment: Hypotensive activity in normotensive cat assessed as reduction in systolic blood pressure at 500 mg/kg, iv; details: Artery; method in brief: as §1

| IC50 (Rattus norvegicus) | SMILES | inhibition in vivo at 500 mg/kg (Felis catus [1]) | inhibition in vivo at 500 mg/kg (Felis catus [2]) |
| --- | --- | --- | --- |
| 303 µM | COc1ccccc1N1CCN(Cc2nc3ccccc3c(=O)[nH]2)CC1 | 21.7% | 23.7% |
| 201 µM | COc1cc2nc(C)n(NC(=O)CCN3CCN(c4ccccc4OC)CC3)c(=O)c2cc1OC | 40% | 42.2% |
| – | COc1cc2nc(C)n(NC(=O)CCN3CCN(C(=O)c4ccco4)CC3)c(=O)c2cc1OC | 11.1% | 9.38% |
| 487 µM | COc1cc2nc(N3CCN(C(=O)c4ccco4)CC3)nc(N)c2cc1OC [PRAZOSIN HYDROCHLORIDE] | 29% | 29% |
| – | CCOC(=O)c1nc2cc(OC)c(OC)cc2c(=O)n1NC(=O)CN1CCN(c2ccccc2OC)CC1 | 4.02% | 2.22% |
| – | COc1cc2nc(C)n(NC(=O)CN3CCN(c4ccccc4OC)CC3)c(=O)c2cc1OC | 2.78% | 3.13% |
| – | COc1cc2nc(C)n(NC(=O)CCN3CCN(c4ccc([N+](=O)[O-])cc4)CC3)c(=O)c2cc1OC | 6.82% | 5% |
| 400 µM | CCOC(=O)c1nc2cc(OC)c(OC)cc2c(=O)n1NC(=O)CCN1CCN(c2ccccc2OC)CC1 | 13.9% | 12.4% |
| – | COc1cc2nc(C)n(NC(=O)CCN3CCN(c4ccccc4)CC3)c(=O)c2cc1OC | 13.9% | 15.6% |
| – | COc1ccccc1N1CCN(CC(=O)Nn2c(C)nc3ccccc3c2=O)CC1 | 0% | 0% |

From ChEMBL document CHEMBL1667759, “Molecular modeling study and synthesis of quinazolinone-arylpiperazine derivatives as α1-adrenoreceptor antagonists” (Eur J Med Chem, 2011)
